Assay results: ChEMBL document CHEMBL4715860 (J Med Chem, 2020); call rule not given here

Key:
[1] = Inhibition of mTOR2 in human A2058 cells assessed as reduction in PKB/Akt phosphorylation at Ser473 incubated for 1 hr by Western blot analysis; type: cell-based; conditions: A2058, 1 h
Method in brief: (§1)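 A2058 cells grown 24 h at 37 °C, then exposed to inhibitor or DMSO for 1 h. Cells were PFA-fixed and stained for pPKB Ser473 or pS6 Ser235/236 by in-cell western with IR-dye secondary antibodies. Signal normalized to tubulin and to DMSO. IC50 from a 7-point (triplicate) or 11-point (duplicate) 1:2 series.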

[2] = Inhibition of mTORC1 in human A2058 cells assessed as reduction in RPS6 phosphorylation at S235/236 residue incubated for 1 hrs by Western blot analysis; type: cell-based; conditions: A2058, 1 h; method in brief: as §1
[3] = biological target: PI3-kinase p110-alpha/p85-alpha (Homo sapiens, UniProt P42336); experiment: Inhibition of alexa fluor 647-labeled kinase tracer 314 binding to recombinant human N-terminal His-tagged p110alpha/p85alpha expressed in baculovirus expression system measured after 60 mins by LanthaScreen TR-FRET assay relative to control
[4] = biological target: T1, Serine/threonine-protein kinase mTOR (Homo sapiens, UniProt P42345); experiment: Inhibition of alexa fluor 647-labeled kinase tracer 314 binding to recombinant human N-terminal GST-tagged mTOR (1360 to 2549 residues) expressed in baculovirus expression system measured after 60 mins by TR-FRET based LanthaScreen Eu kinase binding assay
[5] = biological target: T1, Serine/threonine-protein kinase mTOR; experiment: Binding affinity to wild-type human partial length MTOR (L1382 to W2549 residues) expressed in HEK293 cells measured after 1 hr by Kinomescan method; type: cell-based
Method in brief: (§2)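 Compound given as an 11-point threefold series from 30 μM, in technical duplicate. Kd from a Hill fit with slope fixed at −1.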

[6] = biological target: Phosphatidylinositol 4,5-bisphosphate 3-kinase catalytic subunit alpha isoform (Homo sapiens, UniProt P42336); experiment: Binding affinity to wild-type human partial length PIK3CA (R108 to N1068 residues) expressed in HEK293 cells measured after 1 hr by Kinomescan method; type: cell-based; method in brief: as §2
[7] = biological target: Phosphatidylinositol 4,5-bisphosphate 3-kinase catalytic subunit beta isoform (Homo sapiens, UniProt P42338); experiment: Binding affinity to wild-type human partial length PIK3CB (P118 to S1070 residues) expressed in HEK293 cells measured after 1 hr by Kinomescan method; type: cell-based; method in brief: as §2
[8] = biological target: Phosphatidylinositol 4,5-bisphosphate 3-kinase catalytic subunit gamma isoform (Homo sapiens, UniProt P48736); experiment: Binding affinity to wild-type human partial length PIK3CG (S144 to A1102 residues) expressed in HEK293 cells measured after 1 hr by Kinomescan method; type: cell-based; method in brief: as §2
[9] = biological target: Phosphatidylinositol 4-kinase beta (Homo sapiens, UniProt Q9UBF8); experiment: Binding affinity to wild-type human full length PIK4CB (M1 to M828 residues) expressed in HEK293 cells measured after 1 hr by Kinomescan method; type: cell-based; method in brief: as §2
[10] = biological target: Phosphatidylinositol 3-kinase catalytic subunit type 3 (Homo sapiens, UniProt Q8NEB9); experiment: Binding affinity to wild-type human partial length VPS34 (S282 to H879 residues) expressed in HEK293 cells measured after 1 hr by Kinomescan method; type: cell-based; method in brief: as §2
[11] = Substrate activity at human P-glycoprotein stably expressed in MDCK cells at 1 uM measured after 5 to 20 mins by UPLC-MS/MS analysis; type: ADME, cell-based; conditions: time 5-20 min
Method in brief: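 CRISPR canine-MDR1-knockout MDCKII cells stably expressing human MDR1, with the knockout parent line as control. Cells grown 5 days on TransWell filters and preincubated in HBSS 30 min at 37 °C. Compound at 1 μM added apical or basolateral. Receiver sampled at 5, 10 and 20 min; UPLC-MS/MS.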

CYP1A1 = biological target: T2, CYP1A1 (Homo sapiens, UniProt P04798); experiment: Drug metabolism assessed as human recombinant CYP1A1 expressed in baculovirus infected insect cells-mediated metabolism by measuring parent compound remaining at 1 uM incubated for 60 mins in presence of NADPH regenerating system by UHPLC based LC-MS analysis; type: ADME; conditions: read-out: Stabilty
T2 sequence (P04798 whole entry): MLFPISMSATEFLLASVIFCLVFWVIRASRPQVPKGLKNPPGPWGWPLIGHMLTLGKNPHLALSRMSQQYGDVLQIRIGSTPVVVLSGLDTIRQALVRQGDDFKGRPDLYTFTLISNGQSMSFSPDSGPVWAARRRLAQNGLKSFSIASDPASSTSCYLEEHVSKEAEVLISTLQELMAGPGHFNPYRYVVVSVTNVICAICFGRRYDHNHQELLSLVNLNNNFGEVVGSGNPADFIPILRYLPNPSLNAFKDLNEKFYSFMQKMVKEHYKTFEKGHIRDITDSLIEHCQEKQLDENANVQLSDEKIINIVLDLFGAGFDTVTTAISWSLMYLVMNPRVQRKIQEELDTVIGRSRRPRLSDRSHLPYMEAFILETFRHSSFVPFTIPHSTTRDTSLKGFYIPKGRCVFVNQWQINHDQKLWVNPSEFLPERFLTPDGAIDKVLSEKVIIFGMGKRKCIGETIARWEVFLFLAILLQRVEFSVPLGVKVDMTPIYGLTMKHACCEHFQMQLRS

CYP1A2 = biological target: T3, CYP1A2 (Homo sapiens, UniProt P05177); experiment: Drug metabolism assessed as human recombinant CYP1A2 expressed in baculovirus infected insect cells-mediated metabolism by measuring parent compound remaining at 1 uM incubated for 60 mins in presence of NADPH regenerating system by UHPLC based LC-MS analysis; type: ADME; conditions: read-out: Stabilty
T3 sequence (P05177 whole entry): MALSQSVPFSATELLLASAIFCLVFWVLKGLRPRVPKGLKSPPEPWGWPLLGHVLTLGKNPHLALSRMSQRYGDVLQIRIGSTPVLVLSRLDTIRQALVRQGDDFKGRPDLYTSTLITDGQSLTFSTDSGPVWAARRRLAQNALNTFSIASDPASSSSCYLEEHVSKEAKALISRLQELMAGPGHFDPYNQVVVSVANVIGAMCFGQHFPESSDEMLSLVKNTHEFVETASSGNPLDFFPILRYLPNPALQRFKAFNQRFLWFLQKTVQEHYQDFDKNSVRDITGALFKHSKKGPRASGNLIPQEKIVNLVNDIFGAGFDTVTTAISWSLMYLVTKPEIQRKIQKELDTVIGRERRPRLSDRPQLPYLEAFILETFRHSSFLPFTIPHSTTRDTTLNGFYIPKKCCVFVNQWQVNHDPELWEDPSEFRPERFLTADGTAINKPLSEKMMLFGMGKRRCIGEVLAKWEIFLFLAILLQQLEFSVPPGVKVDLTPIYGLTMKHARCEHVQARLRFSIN

Phosphatidylinositol 3-kinase catalytic subunit type 3, sequence (Q8NEB9 whole entry, the tested form may be a part): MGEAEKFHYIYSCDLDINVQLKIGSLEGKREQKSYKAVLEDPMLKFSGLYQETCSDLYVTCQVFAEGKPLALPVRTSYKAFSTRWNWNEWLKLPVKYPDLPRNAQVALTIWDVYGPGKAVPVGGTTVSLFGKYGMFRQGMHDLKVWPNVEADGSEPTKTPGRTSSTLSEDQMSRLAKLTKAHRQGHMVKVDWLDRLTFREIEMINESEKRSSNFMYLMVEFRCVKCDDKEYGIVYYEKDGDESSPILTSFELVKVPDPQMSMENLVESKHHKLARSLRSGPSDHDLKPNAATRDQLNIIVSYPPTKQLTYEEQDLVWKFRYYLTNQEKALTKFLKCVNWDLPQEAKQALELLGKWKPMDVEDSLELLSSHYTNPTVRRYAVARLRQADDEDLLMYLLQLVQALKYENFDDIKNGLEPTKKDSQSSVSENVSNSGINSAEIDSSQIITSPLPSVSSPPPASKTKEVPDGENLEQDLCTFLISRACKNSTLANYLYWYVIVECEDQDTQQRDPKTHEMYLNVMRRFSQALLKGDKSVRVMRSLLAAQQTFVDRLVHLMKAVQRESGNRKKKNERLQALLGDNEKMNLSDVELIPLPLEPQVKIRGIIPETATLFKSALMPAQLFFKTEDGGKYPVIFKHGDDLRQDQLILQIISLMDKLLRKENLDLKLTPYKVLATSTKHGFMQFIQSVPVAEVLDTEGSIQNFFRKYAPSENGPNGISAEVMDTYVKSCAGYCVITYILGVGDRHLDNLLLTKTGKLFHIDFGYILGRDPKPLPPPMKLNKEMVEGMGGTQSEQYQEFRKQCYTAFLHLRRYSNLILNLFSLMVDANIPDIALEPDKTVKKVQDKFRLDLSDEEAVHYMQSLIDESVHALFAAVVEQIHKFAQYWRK
Phosphatidylinositol 4,5-bisphosphate 3-kinase catalytic subunit beta isoform, sequence (P42338 whole entry, the tested form may be a part, canonical isoform): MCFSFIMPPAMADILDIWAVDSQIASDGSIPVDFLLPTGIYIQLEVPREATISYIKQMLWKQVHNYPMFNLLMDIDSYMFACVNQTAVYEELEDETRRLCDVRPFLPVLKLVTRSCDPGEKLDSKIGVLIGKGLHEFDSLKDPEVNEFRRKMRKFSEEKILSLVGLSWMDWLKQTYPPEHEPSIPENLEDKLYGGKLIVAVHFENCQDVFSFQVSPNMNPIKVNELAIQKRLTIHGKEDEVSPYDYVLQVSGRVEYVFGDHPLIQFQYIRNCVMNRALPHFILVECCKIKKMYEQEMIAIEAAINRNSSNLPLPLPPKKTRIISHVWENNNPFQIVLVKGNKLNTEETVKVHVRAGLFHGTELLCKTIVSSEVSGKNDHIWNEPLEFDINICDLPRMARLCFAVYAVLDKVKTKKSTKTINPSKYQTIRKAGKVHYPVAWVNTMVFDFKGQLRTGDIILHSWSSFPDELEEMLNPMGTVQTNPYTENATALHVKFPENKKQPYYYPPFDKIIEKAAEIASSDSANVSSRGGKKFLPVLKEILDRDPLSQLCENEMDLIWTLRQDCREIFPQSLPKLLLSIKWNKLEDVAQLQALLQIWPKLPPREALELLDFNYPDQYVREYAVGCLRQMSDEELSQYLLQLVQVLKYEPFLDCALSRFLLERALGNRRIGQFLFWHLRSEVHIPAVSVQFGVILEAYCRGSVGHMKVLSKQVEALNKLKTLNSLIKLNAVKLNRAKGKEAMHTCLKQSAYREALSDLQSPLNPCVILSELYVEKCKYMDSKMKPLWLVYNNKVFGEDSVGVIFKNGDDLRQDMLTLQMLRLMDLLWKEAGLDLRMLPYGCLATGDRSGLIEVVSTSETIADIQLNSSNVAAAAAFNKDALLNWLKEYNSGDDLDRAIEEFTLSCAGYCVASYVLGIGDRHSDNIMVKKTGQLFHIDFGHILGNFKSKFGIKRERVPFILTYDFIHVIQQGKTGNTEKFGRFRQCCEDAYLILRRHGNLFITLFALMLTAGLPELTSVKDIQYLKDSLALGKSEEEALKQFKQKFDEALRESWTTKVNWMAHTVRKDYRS
Phosphatidylinositol 4,5-bisphosphate 3-kinase catalytic subunit gamma isoform, sequence (P48736 whole entry, the tested form may be a part, canonical isoform): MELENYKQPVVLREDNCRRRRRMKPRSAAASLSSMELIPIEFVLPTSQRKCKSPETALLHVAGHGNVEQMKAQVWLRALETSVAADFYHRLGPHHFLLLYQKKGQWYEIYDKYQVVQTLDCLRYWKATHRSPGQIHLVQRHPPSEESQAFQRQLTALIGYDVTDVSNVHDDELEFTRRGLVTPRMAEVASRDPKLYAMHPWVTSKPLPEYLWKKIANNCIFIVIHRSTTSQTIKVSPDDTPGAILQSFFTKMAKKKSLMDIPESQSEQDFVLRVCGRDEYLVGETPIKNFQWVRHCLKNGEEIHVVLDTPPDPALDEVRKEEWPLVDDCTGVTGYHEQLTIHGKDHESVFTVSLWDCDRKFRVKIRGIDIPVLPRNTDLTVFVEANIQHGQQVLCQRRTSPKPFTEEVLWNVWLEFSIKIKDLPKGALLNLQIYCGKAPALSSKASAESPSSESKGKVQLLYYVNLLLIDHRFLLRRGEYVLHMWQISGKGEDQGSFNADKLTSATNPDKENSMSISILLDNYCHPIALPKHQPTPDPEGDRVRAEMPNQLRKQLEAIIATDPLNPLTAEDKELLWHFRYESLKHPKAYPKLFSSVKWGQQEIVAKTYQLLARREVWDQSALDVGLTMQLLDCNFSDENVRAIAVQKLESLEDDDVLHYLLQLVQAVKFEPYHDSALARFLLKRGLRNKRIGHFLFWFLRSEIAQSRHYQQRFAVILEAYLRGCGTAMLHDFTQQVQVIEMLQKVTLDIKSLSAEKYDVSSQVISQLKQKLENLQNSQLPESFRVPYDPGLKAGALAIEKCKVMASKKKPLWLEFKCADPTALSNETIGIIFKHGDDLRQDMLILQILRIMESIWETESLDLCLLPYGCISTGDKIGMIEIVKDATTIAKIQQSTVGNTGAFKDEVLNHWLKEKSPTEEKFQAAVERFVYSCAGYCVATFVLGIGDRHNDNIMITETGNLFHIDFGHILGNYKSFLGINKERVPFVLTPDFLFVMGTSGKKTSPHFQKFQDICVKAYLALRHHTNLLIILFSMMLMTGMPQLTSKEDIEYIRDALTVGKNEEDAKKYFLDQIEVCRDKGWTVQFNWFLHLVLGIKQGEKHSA
Phosphatidylinositol 4-kinase beta, sequence (Q9UBF8 whole entry, the tested form may be a part): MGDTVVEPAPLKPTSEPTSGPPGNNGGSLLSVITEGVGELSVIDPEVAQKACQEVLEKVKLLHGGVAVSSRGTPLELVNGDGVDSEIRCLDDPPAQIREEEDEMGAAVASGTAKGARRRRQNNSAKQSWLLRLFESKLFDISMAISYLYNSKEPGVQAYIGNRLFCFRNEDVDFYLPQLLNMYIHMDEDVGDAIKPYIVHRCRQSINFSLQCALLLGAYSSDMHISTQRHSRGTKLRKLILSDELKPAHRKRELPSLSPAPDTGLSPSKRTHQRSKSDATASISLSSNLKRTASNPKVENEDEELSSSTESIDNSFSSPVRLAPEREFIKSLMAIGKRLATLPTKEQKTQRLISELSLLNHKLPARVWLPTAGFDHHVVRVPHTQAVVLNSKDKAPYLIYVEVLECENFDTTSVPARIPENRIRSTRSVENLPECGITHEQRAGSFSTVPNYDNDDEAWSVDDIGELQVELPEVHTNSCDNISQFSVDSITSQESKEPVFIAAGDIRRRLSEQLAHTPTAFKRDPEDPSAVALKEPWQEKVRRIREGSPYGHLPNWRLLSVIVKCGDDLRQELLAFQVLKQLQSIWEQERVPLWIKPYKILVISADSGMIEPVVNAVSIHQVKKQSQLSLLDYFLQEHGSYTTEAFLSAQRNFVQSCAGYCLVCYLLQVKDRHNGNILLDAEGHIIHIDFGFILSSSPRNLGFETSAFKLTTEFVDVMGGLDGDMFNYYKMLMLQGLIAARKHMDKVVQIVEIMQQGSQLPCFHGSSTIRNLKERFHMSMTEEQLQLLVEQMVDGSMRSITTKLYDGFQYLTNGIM
Phosphatidylinositol 4,5-bisphosphate 3-kinase catalytic subunit alpha isoform, sequence (P42336 whole entry, the tested form may be a part, canonical isoform): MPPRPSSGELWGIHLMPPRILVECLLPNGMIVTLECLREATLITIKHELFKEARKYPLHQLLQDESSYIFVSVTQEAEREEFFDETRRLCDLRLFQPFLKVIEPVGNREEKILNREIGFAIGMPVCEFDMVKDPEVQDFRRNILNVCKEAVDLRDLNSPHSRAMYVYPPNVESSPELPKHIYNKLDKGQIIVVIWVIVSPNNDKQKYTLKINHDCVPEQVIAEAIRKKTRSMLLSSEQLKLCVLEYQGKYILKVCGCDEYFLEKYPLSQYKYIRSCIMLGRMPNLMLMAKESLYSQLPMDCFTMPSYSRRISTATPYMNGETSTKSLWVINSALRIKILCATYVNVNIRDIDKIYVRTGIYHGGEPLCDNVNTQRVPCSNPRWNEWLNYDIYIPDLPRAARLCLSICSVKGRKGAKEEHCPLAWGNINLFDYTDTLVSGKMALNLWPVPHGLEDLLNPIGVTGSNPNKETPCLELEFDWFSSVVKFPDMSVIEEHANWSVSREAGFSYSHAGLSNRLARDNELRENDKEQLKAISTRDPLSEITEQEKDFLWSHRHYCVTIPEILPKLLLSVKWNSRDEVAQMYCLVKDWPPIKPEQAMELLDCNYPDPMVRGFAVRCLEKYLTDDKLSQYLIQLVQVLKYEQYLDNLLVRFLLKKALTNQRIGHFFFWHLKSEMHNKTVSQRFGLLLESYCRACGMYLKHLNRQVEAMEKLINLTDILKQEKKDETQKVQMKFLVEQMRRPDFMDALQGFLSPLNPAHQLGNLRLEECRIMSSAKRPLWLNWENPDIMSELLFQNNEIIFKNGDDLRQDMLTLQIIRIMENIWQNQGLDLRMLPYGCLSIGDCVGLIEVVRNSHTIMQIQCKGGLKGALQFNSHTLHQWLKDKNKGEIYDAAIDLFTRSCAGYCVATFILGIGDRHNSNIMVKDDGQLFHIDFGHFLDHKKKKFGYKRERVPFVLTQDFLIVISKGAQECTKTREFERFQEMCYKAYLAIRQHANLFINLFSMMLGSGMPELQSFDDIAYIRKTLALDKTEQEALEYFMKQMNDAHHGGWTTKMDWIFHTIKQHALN

IC50 [1] | IC50 [2] | Ki [3] | Ki [4] | Kd [5] | Kd [6] | Kd [7] | Kd [8] | Kd [9] | Kd [10] | Activity [11] | remaining at 1 h, 1 µM (CYP1A1) | remaining at 1 h, 1 µM (CYP1A2) | Compound
0.191 µM | 0.061 µM | 0.469 µM | 0.0047 µM | 0.00088 µM | 0.081 µM | 1.35 µM | 0.595 µM | > 30 µM | 0.028 µM | Not Active | 1.9% | 101% | C[C@@H]1COCCN1c1nc(-c2cnc(N)cc2C(F)F)nc(N2CCOCC2(C)C)n1
0.096 µM | 0.071 µM | 0.287 µM | 0.0036 µM | 0.00067 µM | 0.11 µM | 1.45 µM | 1.35 µM | > 30 µM | 0.065 µM | Not Active | 45.1% | 98.5% | C[C@@H]1COCCN1c1nc(-c2cnc(N)cc2C(F)F)nc(N2[C@H](C)COC[C@@H]2C)n1
